For one data set, the system named is Blood. In words: Inhibition of LPS-induced TNFalpha production in human whole blood. In kind it is functional, tissue-based.
Data set [1] addresses 3',5'-cyclic-AMP phosphodiesterase 4B (Homo sapiens, UniProt Q07343). In words: Inhibition of PDE4B catalytic domain by scintillation proximity assay. An outline of the steps:
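PDE4B catalytic activity inhibition measured by scintillation proximity assay; pIC50 reported as mean of two determinations.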
(In general: Scintillation proximity formats need no separation of bound from free tracer.)

Data set [2] can be described thus: Oral bioavailability in rat. Type of data set: ADME, organism-based. The conditions noted are these: in vivo.
A short description of data set [3]: Aqueous solubility of the compound. Type of data set: physicochemical.
Data set [4] can be described thus: Oral bioavailability in cynomolgus monkey. Type of data set: ADME, organism-based, Macaca fascicularis. As to conditions: in vivo. Put shortly: (§1)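 Cynomolgus monkey pharmacokinetics after oral dosing as a solution in 10% DMSO, 15% PEG400, 75% water; a second arm used suspension dosing of particle-size-reduced material in 1% methyl cellulose. Values are means of three experiments.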

Data set [5] is described as follows: Clearance in cynomolgus monkey plasma. Type of data set: ADME, organism-based, Macaca fascicularis. An outline of the steps: as §1
Data set [6] in a line: Half life in cynomolgus monkey. In kind it is ADME, organism-based, Macaca fascicularis. As to conditions: in vivo. An outline of the steps: as §1
Data set [7] is described as follows: Selectivity for PDE4B over PDE6.
Data set [8] in a line: Selectivity for PDE4B over PDE5.
Data set [9] can be described thus: Selectivity for PDE4B over PDE1.
A short description of data set [10]: Selectivity for PDE4B over PDE7.
The nature of data set [11]: Selectivity for PDE4B over PDE3.
Data set [12] is described as follows: Selectivity for PDE4B over PDE2.

In brackets after ≈: the same amount, converted by molar mass.

Chain of 3',5'-cyclic-AMP phosphodiesterase 4B (Q07343 whole entry, the tested form may be a part): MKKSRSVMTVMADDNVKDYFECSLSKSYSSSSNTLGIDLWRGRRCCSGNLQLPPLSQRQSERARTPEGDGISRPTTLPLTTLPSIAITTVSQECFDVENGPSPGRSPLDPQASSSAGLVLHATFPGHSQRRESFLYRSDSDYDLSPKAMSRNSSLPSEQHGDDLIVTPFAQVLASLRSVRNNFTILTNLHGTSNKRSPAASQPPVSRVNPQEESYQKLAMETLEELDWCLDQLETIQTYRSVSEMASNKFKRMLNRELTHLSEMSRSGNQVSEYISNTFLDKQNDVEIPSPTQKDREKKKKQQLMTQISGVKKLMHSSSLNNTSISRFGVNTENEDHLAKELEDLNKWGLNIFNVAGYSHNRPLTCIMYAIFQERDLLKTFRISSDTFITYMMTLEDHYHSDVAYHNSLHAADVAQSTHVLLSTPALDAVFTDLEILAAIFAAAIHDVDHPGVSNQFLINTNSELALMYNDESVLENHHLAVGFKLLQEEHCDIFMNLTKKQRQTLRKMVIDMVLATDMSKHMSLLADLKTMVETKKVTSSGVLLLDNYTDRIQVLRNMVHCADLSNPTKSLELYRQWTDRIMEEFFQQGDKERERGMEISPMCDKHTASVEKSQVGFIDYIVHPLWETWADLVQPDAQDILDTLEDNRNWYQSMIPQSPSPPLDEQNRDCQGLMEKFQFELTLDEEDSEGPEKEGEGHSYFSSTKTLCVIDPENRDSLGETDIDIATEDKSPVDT

The term IC50 denotes the concentration that gives 50% inhibition. As for `CS(=O)(=O)c1cc(F)c2c(c1)C(Nc1cncc(F)c1)=C(C(N)=O)NN2`, the results for the IC50 (with Blood; in data set [1]) were 158 nM and 0.631 nM, respectively.
One may read the bioavailability as dose-corrected exposure relative to a reference, in per cent. Usually solubility stands for the concentration that dissolves in the medium under given conditions. Regarding `Cc1cc(S(C)(=O)=O)cc2c1NNC(C(N)=O)=C2Nc1cncc(F)c1`, the bioavailability in data set [2] was 34%. The values for the IC50 (with Blood; in data set [1]) were 5.01 nM and less than 0.501 nM, respectively. Besides, the concentration in solution in [3] (solubility) came to 37 µg/mL (≈ 98 µM).
Consider `Cc1cc(S(C)(=O)=O)cc2c1NNC(C(N)=O)=C2Nc1cncc(Cl)c1`, for which the bioavailability in [2] amounted to 50%. The IC50 is 1.58 nM in the data set on Blood and 0.0794 nM in [1]. For the same molecule, the solubility in [3] amounted to 12 µg/mL (≈ 30.5 µM).
Turning to `CCn1nccc1NC1=C(C(N)=O)NNc2c(C)cc(S(=O)(=O)CC)cc21`, in data set [2], the bioavailability was 41%. Also, the values for the IC50 (in the data set on Blood; in data set [1]) were 10 nM and 0.316 nM, respectively.
What is called clearance is the rate of elimination divided by the concentration. Usually half-life stands for the time needed for the level to fall by half in the phase considered. As to `Cc1cc(S(C)(=O)=O)cc2c(Nc3cccc(C#N)c3)c(C(N)=O)c(=O)[nH]c12`, the bioavailability in [4] is 52%. The IC50 in the data set on Blood was 25.1 nM; in data set [1], 1 nM. Further, the clearance in data set [5] was 5.9 mL/min/kg. Further, the half-life in data set [6] was 4.2 h.
Molecule `Cc1cc(S(C)(=O)=O)cc2c(Nc3cccc(C#N)c3)c(C(N)=O)cnc12` displayed a bioavailability in data set [4] of 33%. This molecule also showed an IC50 in the data set with Blood of 12.6 nM. The molecule further yielded a clearance in data set [5] of 82 mL/min/kg. For the same molecule, in [3], the solubility was 1 µg/mL (≈ 2.63 µM). Moreover, the half-life in [6] was 0.8 h.
In turn, `CC(C)(C)S(=O)(=O)c1ccc2c(c1)C(Nc1cncc(F)c1)=C(C(N)=O)NN2` showed a bioavailability in data set [2] of 57%. For the same molecule, the values for the IC50 (with Blood; in data set [1]) were 12.6 nM and 0.501 nM, respectively. In data set [3], this molecule had a solubility of 1 µg/mL (≈ 2.47 µM).
In the same order, the values of `CS(=O)(=O)c1ccc2c(c1)C(Nc1cncc(Cl)c1)=C(C(N)=O)NN2` are 66%, 31.6 nM, 0.794 nM and 7 µg/mL (≈ 18.4 µM).
Turning to `Cc1cc(S(C)(=O)=O)cc2c1NNC(C(N)=O)=C2Nc1cccc(C#N)c1`, the bioavailability was 64% in data set [4] and 17% in data set [2]. The IC50 in the data set with Blood is 2.51 nM; in data set [1], less than 1 nM. In addition, the Selectivity ratio in data set [7], in data set [8], in data set [9], in data set [10], in data set [11] and in [12] was greater than 100 each time. Also, the clearance in data set [5] came out at 1.6 mL/min/kg. Besides, the solubility in [3] was found to be 1 µg/mL (≈ 2.61 µM). In [6], this molecule had a half-life of 7.2 h.

The values above are taken from ChEMBL document CHEMBL1153148, “Addressing species specific metabolism and solubility issues in a quinoline series of oral PDE4 inhibitors” (Bioorg Med Chem Lett, 2010).
